Measured values: ChEMBL document CHEMBL3244208, “Quantitative structure-activity relationships for 5-substituted 8-hydroxyquinolines as inhibitors of dental plaque” (J Med Chem, 1977)

What was measured:
[1] = Ionization constant, pKa of 8-hydroxyl group of the compound at 1 mM by potentiometric analysis; format: physicochemical
In short: (§1)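 Potentiometric titration of 10⁻³ M test solutions in ethanol (95%)–water mixtures of varying proportion, 100 ml per titration, at 25 ± 0.1 °C under nitrogen with stirring. Titrant added in 0.25-ml aliquots, with stirring and gas stopped for each pH reading. Acidic function titrated with 0.02 N KOH, basic function with 0.02 N HCl. Boiled distilled, deionized water used for dilutions.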

[2] = Ionization constant, pKa of quinoline nitrogen group of the compound at 1 mM by potentiometric analysis; format: physicochemical; in short: as §1
[3] = 1-Octanol-water partition coefficient, log P of the compound by spectrophotometer analysis corrected for ionization; format: physicochemical
In short: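 Octanol-water log P was measured by the shake-flask method: UV-spectrophotometric assay of one phase, the other by difference, at least triplicate runs with different sample amounts, averaged. The measured log P was then corrected for ionization.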

[4] = 1-Octanol-water partition coefficient, log P of the compound by spectrophotometer analysis; format: physicochemical
In short: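 Shake-flask partition between 1-octanol and water. Phase-volume ratio and sample amount set so that test-layer absorbance after partitioning fell between 0.2 and 0.9 in a 1-cm cell. The solute was measured by UV spectrophotometry in one layer only, and the other layer was obtained by difference. P = C_octanol/C_water. At least triplicate runs with different sample amounts, log P averaged.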

[5] = Ionization constant, pKa of substituent at 5th position of the compound at 1 mM by potentiometric analysis; format: physicochemical; in short: as §1
Streptococcus mutans = assay: Antibacterial activity against Streptococcus mutans No.6715 assessed as inhibition of bacterial growth after 24 to 48 hrs by spectrophotometric analysis; format: functional; conditions: for MIC: Streptococcus mutans, No.6715
In short: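 S. mutans No. 6715, pure plaque-forming strain; media inoculated with 0.20 ml of a 24-h culture. Incubated anaerobically at 37 °C. Growth was read spectrophotometrically (% T) at 24 and 48 h. Dilution series run in sets of five tubes. MIC (molar) was taken as the lowest drug level whose tubes read above 60% T at 24 h.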

pKa at 1000 µM [1]	pKa at 1000 µM [2]	logP [3]	logP [4]	pKa at 1000 µM [5]	log(1/MIC) (Streptococcus mutans)	MIC (Streptococcus mutans) [µM]	SMILES
9.53	4.93	1	1	–	–	–	OCc1ccc(O)c2ncccc12
7.01	4.42	2.07	–	–	–	–	O=Cc1ccc(O)c2ncccc12
8.31	4.43	3.29	–	–	–	–	Oc1ccc(I)c2cccnc12
7.62	4.07	1.96	–	–	–	–	CC(=O)c1ccc(O)c2ncccc12
9.96	4.84	2.1	2.1	–	–	–	COc1ccc(O)c2ncccc12
9.46	4.47	2.37	1.06	8.66	–	–	CN(C)Cc1ccc(O)c2ncccc12
9.19	4.48	4.41	1.41	9.32	–	–	CCN(CC)Cc1ccc(O)c2ncccc12
9.25	4.3	1.82	–	–	–	–	N#CCc1ccc(O)c2ncccc12
9.46	4.72	–	–	–	–	–	COC(=O)Cc1ccc(O)c2ncccc12
9.4	4.72	2.27	–	–	–	–	CCOC(=O)Cc1ccc(O)c2ncccc12
–	–	–	–	–	-0.301	2	Cl.Oc1ccc(Cl)c2cccnc12
–	–	–	–	–	-1.903	80	Cl.O=[N+]([O-])c1ccc(O)c2ncccc12
–	–	–	–	–	-0.602	4	CC(=O)c1ccc(O)c2ncccc12.Cl
–	–	–	–	–	-1.301	20	Cc1ccc(O)c2ncccc12.Cl
–	–	–	–	–	-1.602	40	COc1ccc(O)c2ncccc12.Cl
–	–	–	–	–	-1.602	40	CN(C)Cc1ccc(O)c2ncccc12.Cl
–	–	–	–	–	-1.602	40	CCN(CC)Cc1ccc(O)c2ncccc12.Cl
–	–	–	–	–	-2	100	Cl.OCc1ccc(O)c2ncccc12
–	–	–	–	–	-1.778	60	Cl.N#CCc1ccc(O)c2ncccc12
–	–	–	–	–	-2.903	800	COC(=O)Cc1ccc(O)c2ncccc12.Cl
–	–	–	–	–	-2.903	800	CCOC(=O)Cc1ccc(O)c2ncccc12.Cl
–	–	–	–	–	-0.602	4	Cl.Oc1ccc(I)c2cccnc12
–	–	–	–	–	-0.778	6	Cl.O=Cc1ccc(O)c2ncccc12
8.7	3.8	2.94	2.91	–	–	–	Oc1ccc(Cl)c2cccnc12 [CLOXYQUIN]
5.97	3.68	0.11	-1.17	–	–	–	O=[N+]([O-])c1ccc(O)c2ncccc12 [NITROXOLINE]
9.92	5.25	2.38	2.38	–	–	–	Cc1ccc(O)c2ncccc12 [TILIQUINOL]

SMILES	pKa at 1000 µM [1]	pKa at 1000 µM [2]	logP [3]	logP [4]	pKa at 1000 µM [5]	log(1/MIC) (Streptococcus mutans)	MIC (Streptococcus mutans) [µM]
Cl.Oc1cccc2cccnc12	–	–	–	–	–	-0.301	2
Oc1cccc2cccnc12 [OXYQUINOLINE]	9.64	5.14	1.95	–	–	–	–
